Data taken from ChEMBL document CHEMBL4177755, “Combating Drug-Resistant Fungi with Novel Imperfectly Amphipathic Palindromic Peptides” (J Med Chem, 2018).

Key:
[1] = tested on: Escherichia coli; assay: Antibacterial activity against Escherichia coli ATCC 25922 after 18 hrs in presence of KCl by broth dilution method; assay type: functional; settings: ATCC 25922, 18 h
[2] = tested on: Candida albicans; assay: Fungicidal activity against Candida albicans 58288 after 96 hrs; assay type: functional; settings: Candida albicans, 58288, 96 h; read-out: MFC99.9
In short: (§1)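 After the 48 h, 28 °C broth microdilution in MOPS-buffered RPMI 1640 (inoculum (0.5−1) × 10^3 CFU/mL), 50 μL from each well was plated on YM agar for a further 48 h at 28 °C. MFC is the lowest concentration killing at least 99.9% of cells. Triplicate, three biological replicates.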

[3] = tested on: Candida albicans; assay: Fungicidal activity against Candida albicans 14936 after 96 hrs; assay type: functional; settings: Candida albicans, 14936, 96 h; read-out: MFC99.9; in short: as §1
[4] = tested on: Escherichia coli; assay: Antibacterial activity against Escherichia coli ATCC 25922 after 18 hrs in presence of NaCl by broth dilution method; assay type: functional; settings: ATCC 25922, 18 h
[5] = tested on: Staphylococcus aureus; assay: Antibacterial activity against methicillin-resistant Staphylococcus aureus ATCC 4330 after 24 hrs; assay type: functional; settings: ATCC 4330, 24 h
In short: (§2)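 Modified NCCLS broth microdilution. Mid-log bacteria at (0.5−1) × 10^5 CFU/mL in MHB were mixed 1:1 with peptide serially diluted in 0.2% BSA and incubated 24 h at 37 °C. Absorbance was read at 492 nm; MIC is the lowest concentration inhibiting 95% of growth. At least 3 repeats.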

[6] = tested on: Candida albicans; assay: Antifungal activity against Candida albicans SP3903 after 48 hrs by broth microdilution method; assay type: functional; settings: SP3903, 48 h
In short: (§3)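 Modified CLSI M27-A2 broth microdilution. Yeast at (0.5−1) × 10^3 CFU/mL in MOPS-buffered RPMI 1640 was mixed 1:1 with peptide serially diluted in 0.2% BSA and incubated 48 h at 28 °C. Absorbance was read at 492 nm; MIC is the lowest concentration inhibiting 95% of growth. Triplicate, three biological replicates.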

[7] = tested on: Candida albicans; assay: Antifungal activity against Candida albicans cgmcc 2.2086 in presence of FeCl3 by broth dilution method; assay type: functional
[8] = tested on: Candida albicans; assay: Antifungal activity against Candida albicans SP3876 after 48 hrs by broth microdilution method; assay type: functional; settings: SP3876, 48 h; in short: as §3
[9] = tested on: Candida albicans; assay: Fungicidal activity against fluconazole-resistant Candida albicans 56214 after 96 hrs; assay type: functional; settings: Candida albicans, 56214, 96 h; read-out: MFC99.9; in short: as §1
[10] = tested on: Candida albicans; assay: Antifungal activity against Candida albicans 14936 after 48 hrs by broth microdilution method; assay type: functional; settings: Candida albicans, 14936, 48 h; in short: as §3
[11] = tested on: Candida albicans; assay: Antifungal activity against fluconazole-resistant Candida albicans 56214 after 48 hrs by broth microdilution method; assay type: functional; settings: Candida albicans, 56214, 48 h; in short: as §3
[12] = tested on: Escherichia coli; assay: Antibacterial activity against Escherichia coli ATCC 25922 after 18 hrs in presence of MgCl2 by broth dilution method; assay type: functional; settings: ATCC 25922, 18 h
[13] = tested on: Escherichia coli; assay: Antibacterial activity against Escherichia coli ATCC 25922 after 18 hrs in presence of FeCl3 by broth dilution method; assay type: functional; settings: ATCC 25922, 18 h
[14] = tested on: Staphylococcus aureus; assay: Antibacterial activity against Staphylococcus aureus ATCC 29213 after 24 hrs; assay type: functional; settings: ATCC 29213, 24 h; in short: as §2
[15] = Cytotoxicity against mouse RAW264.7 cells assessed as cell viability at 2 to 64 uM after 24 hrs by MTT assay relative to control; assay type: cell-based; settings: read-out: Activity
In short: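 MTT viability assay. RAW264.7 or HEK293T cells at (1.0−2.0) × 10^5 per well were exposed to a peptide concentration series for 24 h at 37 °C in 5% CO2. MTT was then added at 0.5 mg/mL final for 4 h; formazan was dissolved in DMSO and read at 570 nm. Results average three independent trials.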

[16] = tested on: Staphylococcus aureus; assay: Antibacterial activity against Staphylococcus aureus ATCC 25923 after 24 hrs; assay type: functional; settings: ATCC 25923, 24 h; in short: as §2
[17] = tested on: Escherichia coli; assay: Bactericidal activity against Escherichia coli 1005; assay type: functional; settings: read-out: MBC99.9
In short: (§4)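 Wells from the 24 h, 37 °C MHB microdilution plates (bacteria at a final (0.5−1) × 10^5 CFU/mL; peptide diluted in 0.2% BSA) were plated on agar and incubated overnight. MBC is the lowest concentration killing >99.9% of cells. Each test was reproduced at least 3 times.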

[18] = tested on: Staphylococcus epidermidis; assay: Antibacterial activity against Staphylococcus epidermidis ATCC 12228 after 24 hrs; assay type: functional; settings: ATCC 12228, 24 h
In short: (§5)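 Broth microdilution. Mid-log bacteria in MHB at a final (0.5−1) × 10^5 CFU/mL were mixed with equal volumes of peptide serially diluted in 0.2% BSA. Plates were incubated 24 h at 37 °C and read at A492. MIC is the lowest concentration inhibiting 95% of growth. Each test was repeated at least 3 times.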

[19] = tested on: Escherichia coli; assay: Antibacterial activity against Escherichia coli ATCC 25922 after 18 hrs in presence of NH4Cl by broth dilution method; assay type: functional; settings: ATCC 25922, 18 h
[20] = tested on: Escherichia coli; assay: Bactericidal activity against Escherichia coli ATCC 25922; assay type: functional; settings: read-out: MBC99.9; in short: as §4
[21] = tested on: Candida albicans; assay: Antifungal activity against Candida albicans isolated from alveolar fluid after 48 hrs by broth microdilution method; assay type: functional; in short: as §3
[22] = tested on: Candida albicans; assay: Antifungal activity against Candida albicans SP3931 after 48 hrs by broth microdilution method; assay type: functional; settings: SP3931, 48 h; in short: as §3
[23] = tested on: Candida albicans; assay: Fungicidal activity against Candida albicans cgmcc 2.2086 after 96 hrs; assay type: functional; settings: cgmcc 2.2086, 96 h, read-out: MFC99.9; in short: as §1
[24] = tested on: Candida parapsilosis; assay: Antifungal activity against Candida parapsilosis cgmcc 2.3989 after 48 hrs by broth microdilution method; assay type: functional; settings: Lodderomyces parapsilosis, cgmcc 2.3989, 48 h
In short: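 Modified CLSI M27-A2 broth microdilution. Yeast were suspended in MOPS-buffered RPMI 1640 at a final (0.5−1) × 10^3 CFU/mL and mixed 1:1 with peptide serially diluted in 0.2% BSA. Plates were incubated 48 h at 28 °C and read at A492. MIC is the lowest concentration giving 95% inhibition. Run in triplicate with three biological replicates.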

[25] = tested on: Salmonella typhimurium; assay: Antibacterial activity against Salmonella typhimurium ATCC 14028 after 24 hrs; assay type: functional, Salmonella enterica subsp. enterica serovar Typhimurium; settings: Salmonella enterica, ATCC 14028, 24 h; in short: as §5
[26] = tested on: Candida albicans; assay: Fungicidal activity against fluconazole-resistant Candida albicans 56452 after 96 hrs; assay type: functional; settings: Candida albicans, 56452, 96 h; read-out: MFC99.9; in short: as §1
[27] = tested on: Candida albicans; assay: Antifungal activity against Candida albicans cgmcc 2.2086 in presence of KCl by broth dilution method; assay type: functional
[28] = tested on: Salmonella typhimurium; assay: Bactericidal activity against Salmonella typhimurium ATCC 14028; assay type: functional, Salmonella enterica subsp. enterica serovar Typhimurium; settings: Salmonella enterica, read-out: MBC99.9; in short: as §4
[29] = tested on: Escherichia coli; assay: Antibacterial activity against Escherichia coli ATCC 25922 after 18 hrs in presence of CaCl2 by broth dilution method; assay type: functional; settings: ATCC 25922, 18 h
[30] = tested on: Escherichia coli; assay: Antibacterial activity against Escherichia coli ATCC 25922 after 24 hrs; assay type: functional; settings: ATCC 25922, 24 h; in short: as §5
[31] = tested on: Candida albicans; assay: Antifungal activity against Candida albicans cgmcc 2.2086 in presence of MgCl2 by broth dilution method; assay type: functional
[32] = tested on: Candida albicans; assay: Fungicidal activity against Candida albicans SP3931 after 96 hrs; assay type: functional; settings: SP3931, 96 h, read-out: MFC99.9; in short: as §1
[33] = tested on: Candida albicans; assay: Fungicidal activity against fluconazole-resistant Candida albicans 17546 after 96 hrs; assay type: functional; settings: Candida albicans, 17546, 96 h; read-out: MFC99.9; in short: as §1

Substance	MIC [1]	MFC [2]	MFC [3]	MIC [4]	MIC95 [5]	MIC95 [6]	MIC [7]	MIC95 [8]	MFC [9]	MIC95 [10]	MIC95 [11]	MIC [12]	MIC [13]	MIC95 [14]	viability at 24 h, up to 64 µM [15]	MIC95 [16]	MBC [17]	MIC95 [18]	MIC [19]	MBC [20]	further results
H-RLLRRLRRLLR-NH2	4 µM	16 µM	8 µM	4 µM	8 µM	4 µM	8 µM	4 µM	16 µM	8 µM	8 µM	2 µM	16 µM	4 µM	70 to 80%	8 µM	4 µM	4 µM	4 µM	16 µM	MIC95 [21]: 8 µM; MIC95 [22]: 8 µM; MFC [23]: 16 µM; MIC95 [24]: 8 µM; MIC95 [25]: 8 µM; MFC [26]: 8 µM; MIC [27]: 16 µM; MBC [28]: 16 µM; MIC [29]: 8 µM; MIC95 [30]: 4 µM; MIC [31]: 32 µM; MFC [32]: 8 µM; MFC [33]: 16 µM
H-RIIRRIRRIIR-NH2	16 µM	16 µM	8 µM	16 µM	16 µM	4 µM	16 µM	8 µM	16 µM	8 µM	8 µM	16 µM	16 µM	64 µM	70 to 80%	32 µM	8 µM	16 µM	16 µM	32 µM	MIC95 [21]: 16 µM; MIC95 [22]: 16 µM; MFC [23]: 64 µM; MIC95 [24]: > 64 µM; MIC95 [25]: 16 µM; MFC [26]: 8 µM; MIC [27]: 64 µM; MBC [28]: 32 µM; MIC [29]: 32 µM; MIC95 [30]: 16 µM; MIC [31]: 32 µM; MFC [32]: 32 µM; MFC [33]: 16 µM
H-LLRRLRRLL-NH2	16 µM	32 µM	> 64 µM	16 µM	8 µM	16 µM	64 µM	32 µM	32 µM	32 µM	32 µM	16 µM	16 µM	64 µM	70 to 80%	16 µM	16 µM	16 µM	16 µM	32 µM	MIC95 [21]: 64 µM; MIC95 [22]: 32 µM; MFC [23]: 64 µM; MIC95 [24]: > 64 µM; MIC95 [25]: 16 µM; MFC [26]: 32 µM; MIC [27]: 64 µM; MBC [28]: 32 µM; MIC [29]: 64 µM; MIC95 [30]: 16 µM; MIC [31]: 64 µM; MFC [32]: 32 µM; MFC [33]: > 64 µM
H-RRWRWWWRWRR-NH2	4 µM	8 µM	8 µM	4 µM	4 µM	4 µM	4 µM	2 µM	8 µM	8 µM	4 µM	2 µM	4 µM	2 µM	70 to 80%	4 µM	4 µM	4 µM	4 µM	4 µM	MIC95 [21]: 4 µM; MIC95 [22]: 4 µM; MFC [23]: 8 µM; MIC95 [24]: 8 µM; MIC95 [25]: 4 µM; MFC [26]: 4 µM; MIC [27]: 8 µM; MBC [28]: 8 µM; MIC [29]: 8 µM; MIC95 [30]: 4 µM; MIC [31]: 4 µM; MFC [32]: 8 µM; MFC [33]: 4 µM
